Reference: ChEMBL document CHEMBL1137457, “5'-O-masked 2'-deoxyadenosine analogues as lead compounds for hepatitis C virus (HCV) therapeutic agents” (Bioorg Med Chem, 2007)
pEC50: −log10 of the molar value.

Assays:
Hepatitis C virus = assay: Inhibition of HCV replication in Huh7 cells after 48 hrs by luciferase assay; type: functional, organism-based, Hepacivirus hominis; settings: Huh-7, 48 h
Method in brief: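 HCV subgenomic replicon cells carrying luciferase reporter; replicon inhibition read by luciferase after two-day incubation with compound; EC50 averaged from at least three independent experiments.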

[1] = Cytotoxicity against Huh7 cells by XTT assay; type: cell-based; settings: human, huh-7
Method in brief: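 Cytotoxicity in the replicon-bearing cells measured by XTT tetrazolium assay per manufacturer's protocol; CC50 averaged from at least three independent experiments.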

[2] = Antiviral index, ratio of CC50 for Huh7 cells to EC50 for HCV replication; type: functional, Huh-7
Method in brief: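 Antiviral index calculated as 50% toxic dose (XTT, replicon cells) divided by 50% effective dose (luciferase replicon read-out after two days); from at least three independent experiments.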

Row | SMILES | pEC50 (Hepatitis C virus) | CC50 [1] [µM] | Ratio CC50/EC50 [2]
1 | O[C@H]1C[C@H](n2cnc3c(Cl)ncnc32)O[C@@H]1COCc1ccccc1 | 4.75 | 178 | 10.1
2 | CN(C)c1ncnc2c1ncn2[C@H]1C[C@H](O)[C@@H](COC(=O)c2ccccc2)O1 | 4.65 | > 200 | >9
3 | CSc1ncnc2c1ncn2[C@H]1C[C@H](O)[C@@H](COC(=O)c2ccccc2)O1 | < 4.00 |  | 
4 | O=C(OC[C@@H]1C[C@@H](O)[C@H](n2cnc3c(Cl)ncnc32)O1)c1ccccc1 | 4.42 | 70.5 | 1.9
5 | CC(C)(C)C(=O)OC[C@H]1O[C@@H](n2cnc3c(Cl)ncnc32)C[C@@H]1O | 4.55 | 177 | 6.3
6 | COc1ccc(C(=O)OC[C@H]2O[C@@H](n3cnc4c(Cl)ncnc43)C[C@@H]2O)cc1 | 5.08 | 76.4 | 9.1
7 | Cc1cc(C)c(C(=O)OC[C@H]2O[C@@H](n3cnc4c(Cl)ncnc43)C[C@@H]2O)c(C)c1 | < 4.30 | 91 | <1.8
8 | O=C(OC[C@H]1C[C@@H](n2cnc3c(Cl)ncnc32)[C@@H]1CO)c1ccccc1 | 5.19 | 20 | 3.1
9 | O=C(OC[C@H]1O[C@@H](n2cnc3c(Cl)ncnc32)[C@H](O)[C@@H]1O)c1ccccc1 | 4.39 | 97.3 | 2.4
10 | O=C(OC[C@H]1O[C@@H](n2cnc3c(Cl)ncnc32)C[C@@H]1O)c1ccccc1 | 5.21 | 111 | 18.2
11 | OC[C@H]1O[C@@H](n2cnc3c(Cl)ncnc32)C[C@@H]1O | 4.33 | 173 | 3.7
12 | OC[C@@H]1C[C@@H](O)[C@H](n2cnc3c(Cl)ncnc32)O1 | 4.19 | > 200 | >3.1
13 | OCC(CO)CCn1cnc2c(Cl)ncnc21 | 4.09 | > 200 | >2.5
14 | Nc1ncnc2c1ncn2[C@H]1C[C@H](O)[C@@H](COC(=O)c2ccccc2)O1 | 3.98 | > 200 | >1.9
15 | O=C(OC[C@H]1O[C@@H](n2cnc3c(O)ncnc32)C[C@@H]1O)c1ccccc1 | < 4.00 |  | 
16 | OC[C@H]1C[C@@H](n2cnc3c(Cl)ncnc32)[C@@H]1CO | 4.34 | > 200 | 4.3
17 | O=C(OCC(CO)CCn1cnc2c(Cl)ncnc21)c1ccccc1 (configuration not stated) | 4.88 | 108 | 8.1
18 | CCCC(=O)OC[C@H]1O[C@@H](n2cnc3c(Cl)ncnc32)C[C@@H]1O | 4.52 | > 200 | >6.6
19 | C=CCOC[C@H]1O[C@@H](n2cnc3c(Cl)ncnc32)C[C@@H]1O | 4.61 | 140 | 5.7
20 | OC[C@H]1O[C@@H](n2cnc3c(Cl)ncnc32)[C@H](O)[C@@H]1O | 4.51 | > 200 | >6.5
21 | O=S(=O)(OC[C@H]1O[C@@H](n2cnc3c(Cl)ncnc32)C[C@@H]1O)c1ccccc1 | 4.54 | 146 | 5.1
22 | NC(=O)c1ncn([C@@H]2O[C@H](CO)[C@@H](O)[C@H]2O)n1 [RIBAVIRIN] | 4.26 | > 200 | >3.7
